Results of several laboratories.
Lines come from different studies, so protocols differ.
Cell line: NCI-H460
Observed: cell growth or viability

SMILES | test | setting | endpoint | result
C=CC(=O)Nc1cccc(Oc2nc(Nc3ccc(N4CCN(C)CC4)cc3)nc3ccsc23)c1 | MTT |  | IC50 | 642 nM
c1ccc2cc(Cn3cc[n+](Cc4ccc5ccccc5c4)c3)ccc2c1 | SRB |  | TGI | 10400 nM
CN1C[C@H](C(=O)N[C@]2(C)O[C@@]3(O)[C@@H]4CCCN4C(=O)[C@H](Cc4ccccc4)N3C2=O)C[C@@H]2c3cccc4[nH]cc(c34)C[C@H]21 | MTT | 72 h | EC50 | 67000 nM
COc1ccccc1/C=C/C(=O)c1ccc(OC)c(S(N)(=O)=O)c1 | SRB | 48 h | GI50 | 2100 nM
C=CC(=O)Nc1cc(Nc2nc(N3CCc4sccc4C3)c3cccnc3n2)c(OC)cc1N1CCN(C(C)=O)CC1 | MTT |  | IC50 | > 50000 nM
COc1ccc(C(=O)/C=C/c2cccc3ccccc23)cc1S(N)(=O)=O | SRB | 48 h | GI50 | 1800 nM
S=C([S][Au-][P+](CCCCCC[P+]([Au-][S]C(=S)n1cccn1)(c1ccccc1)c1ccccc1)(c1ccccc1)c1ccccc1)n1cccn1 | SRB |  | GI50 | 1430 nM
COc1cc(N(C)CCN(C)C)c(NC(=O)C=C(C)C)cc1Nc1nc(Nc2cnn(C)c2)c2sccc2n1 | MTT |  | IC50 | 1320 nM
c1ccc(-c2n(Cc3ccc4ccccc4c3)cc[n+]2Cc2ccc3ccccc3c2)cc1 | SRB |  | TGI | 2870 nM
C=C(Cl)C(=O)Nc1cc(Nc2nc(N3CCSCC3)c3sccc3n2)c(OC)cc1N(C)CCN(C)C | MTT |  | IC50 | 1320 nM
COc1ccc(C(=O)/C=C/c2ccc3ccccc3c2)cc1S(N)(=O)=O | SRB | 10 µM | inhibition | 98%
C=CC(=O)Nc1cc(Nc2nc(N3CCc4sccc4C3)c3cccnc3n2)c(OC)cc1N1CCC(N(C)C)CC1 | MTT |  | IC50 | 558 nM
COc1ccc(C(=O)/C=C/c2cccc(Cl)c2)cc1S(N)(=O)=O | SRB | 10 µM | inhibition | 97%
COc1ccc(-c2ccc(-c3ccc(C(=N)N)nc3)s2)cc1 | SRB |  | GI50 | 520 nM
CS(=O)(=O)CCNCc1ccc(-c2ccc3ncnc(Nc4ccc(OCc5cccc(F)c5)c(Cl)c4)c3c2)o1 | MTT | 72 h | EC50 | 32000 nM
C=C(Cl)C(=O)Nc1cc(Nc2nc(Nc3cnn(C)c3)c3sccc3n2)c(OC)cc1N1CCN(C)CC1 | MTT |  | IC50 | 239 nM
CCc1n(Cc2ccc3ccccc3n2)cc[n+]1Cc1ccc2ccccc2c1 | SRB |  | TGI | 10800 nM
COc1ccc(C(=O)/C=C/c2cccnc2)cc1S(N)(=O)=O | SRB | 48 h | GI50 | 9100 nM
COc1cc(-c2ccc(-c3ccc(C(=N)N)nc3)s2)cc(OC)c1OC | SRB |  | GI50 | 2100 nM
CCCc1n(Cc2ccc3ccccc3n2)cc[n+]1Cc1ccc2ccccc2n1 | SRB |  | TGI | 11700 nM
COc1ccc(C(=O)/C=C/c2cc3c(cc2Br)OCO3)cc1S(N)(=O)=O | SRB | 10 µM | inhibition | 100%
